ChEMBL document CHEMBL3046492, “Synthesis, insecticidal, and acaricidal activities of novel 2-aryl-pyrrole derivatives containing ester groups” (2008)

Experiments:
Assay type in all cases: functional
Tetranychus cinnabarinus [1] = experiment: Acaricidal activity against adult Tetranychus cinnabarinus (carmine spider mite) in sieva bean plants assessed as mortality at 50 mg/kg treated for 3 secs measured after 2 days; conditions: 48 h
Tetranychus cinnabarinus [2] = experiment: Acaricidal activity against adult Tetranychus cinnabarinus (carmine spider mite) in sieva bean plants assessed as mortality at 100 mg/kg treated for 3 secs measured after 2 days; conditions: 48 h
Tetranychus cinnabarinus [3] = experiment: Acaricidal activity against adult Tetranychus cinnabarinus (carmine spider mite) in sieva bean plants assessed as mortality at 200 mg/kg treated for 3 secs measured after 2 days; conditions: 48 h
Culex pipiens pallens [4] = experiment: Insecticidal activity against fourth-instar larval stage of Culex pipiens pallens (mosquito) assessed as mortality at 0.10 mg/kg at 25 +/-1 degC after 2 days; conditions: 48 h
In short: (§1)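 Test solutions were prepared by adding 1 mL of each concentrated dilution to 99 mL water. Bioassays were run at 25 ± 1 °C on laboratory-reared insects.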

Culex pipiens pallens [5] = experiment: Insecticidal activity against fourth-instar larval stage of Culex pipiens pallens (mosquito) assessed as mortality at 0.25 mg/kg at 25 +/-1 degC after 2 days; conditions: 48 h; in short: as §1
Culex pipiens pallens [6] = experiment: Insecticidal activity against fourth-instar larval stage of Culex pipiens pallens (mosquito) assessed as mortality at 0.50 mg/kg at 25 +/-1 degC after 2 days; conditions: 48 h; in short: as §1
Mythimna separata [7] = experiment: Insecticidal activity against fourth-instar larval stage of Mythimna separata (Oriental armyworm) in compound pretreated corn leaves assessed as mortality at 5 mg/kg at 25 +/-1 degC measured after 2 days
Mythimna separata [8] = experiment: Insecticidal activity against fourth-instar larval stage of Mythimna separata (Oriental armyworm) in compound pretreated corn leaves assessed as mortality at 10 mg/kg at 25 +/-1 degC measured after 2 days
Mythimna separata [9] = experiment: Insecticidal activity against fourth-instar larval stage of Mythimna separata (Oriental armyworm) in compound pretreated corn leaves assessed as mortality at 20 mg/kg at 25 +/-1 degC measured after 2 days

Structure (SMILES)	mortality at 50 mg/kg (Tetranychus cinnabarinus [1]) [%]	mortality at 100 mg/kg (Tetranychus cinnabarinus [2]) [%]	mortality at 200 mg/kg (Tetranychus cinnabarinus [3]) [%]	mortality at 0.1 mg/kg (Culex pipiens pallens [4]) [%]	mortality at 0.25 mg/kg (Culex pipiens pallens [5]) [%]	mortality at 0.5 mg/kg (Culex pipiens pallens [6]) [%]	mortality at 5 mg/kg (Mythimna separata [7]) [%]	mortality at 10 mg/kg (Mythimna separata [8]) [%]	mortality at 20 mg/kg (Mythimna separata [9]) [%]
Cc1cccc(OC(C)C(=O)OCn2c(-c3ccc(Cl)cc3)c(C#N)c(Br)c2C(F)(F)F)c1 (centres undefined)	96	98	100	100	100	100	0	40	100
N#Cc1c(Br)c(C(F)(F)F)n(COC(=O)c2ccc(Cl)cc2)c1-c1ccc(Cl)cc1	100	100	100	10	20	100	10	100	100
CC(=O)OCn1c(-c2ccc(Cl)cc2)c(C#N)c(Br)c1C(F)(F)F			0	100	100	100	0	90	100
N#Cc1c(Br)c(C(F)(F)F)n(COC=O)c1-c1ccc(Cl)cc1	82	89	100	50	100	100	0	100	100
CCCC(=O)OCn1c(-c2ccc(Cl)cc2)c(C#N)c(Br)c1C(F)(F)F	100	100	100	100	100	100	0	100	100
COc1cccc(C(=O)OCn2c(-c3ccc(Cl)cc3)c(C#N)c(Br)c2C(F)(F)F)c1	50	65	100	50	65	100	0	90	100
N#Cc1c(Br)c(C(F)(F)F)n(COC(=O)C(=O)c2ccccc2)c1-c1ccc(Cl)cc1	79	88	100				0	60	100
CCC(=O)OCn1c(-c2ccc(Cl)cc2)c(C#N)c(Br)c1C(F)(F)F	88	92	100	100	100	100	0	90	100
CC(Oc1cccc(Cl)c1)C(=O)OCn1c(-c2ccc(Cl)cc2)c(C#N)c(Br)c1C(F)(F)F (centres undefined)	93	93	98	100	100	100	0	45	100
N#Cc1c(Br)c(C(F)(F)F)n(COC(=O)c2cccc([N+](=O)[O-])c2)c1-c1ccc(Cl)cc1	90	94	98	30	40	80	0	0	100
COc1ccc(C(=O)OCn2c(-c3ccc(Cl)cc3)c(C#N)c(Br)c2C(F)(F)F)cc1			0	20	30	70	0	90	100
CC(Oc1ccc(C(C)(C)C)cc1)C(=O)OCn1c(-c2ccc(Cl)cc2)c(C#N)c(Br)c1C(F)(F)F (centres undefined)	94	96	100	100	100	100	0	30	80
CCCCC(=O)OCn1c(-c2ccc(Cl)cc2)c(C#N)c(Br)c1C(F)(F)F	100	100	100	100	100	100	0	100	100
N#Cc1c(Br)c(C(F)(F)F)n(COC(=O)c2ccc([N+](=O)[O-])cc2)c1-c1ccc(Cl)cc1	92	93	95	20	60	100	0	50	100
N#Cc1c(Br)c(C(F)(F)F)n(COC(=O)c2cc([N+](=O)[O-])cc([N+](=O)[O-])c2)c1-c1ccc(Cl)cc1			0	100	100	100	0	0	100
N#Cc1c(Br)c(C(F)(F)F)n(COC(=O)c2ccccc2Cl)c1-c1ccc(Cl)cc1	93	95	99	100	100	100	0	35	100
CC(Oc1cccc([N+](=O)[O-])c1)C(=O)OCn1c(-c2ccc(Cl)cc2)c(C#N)c(Br)c1C(F)(F)F (centres undefined)			0	90	100	100	0	85	100
N#Cc1c(Br)c(C(F)(F)F)n(COC(=O)c2ccc(N)cc2)c1-c1ccc(Cl)cc1			0	10	10	100	0	0	40
CC(C)C(=O)OCn1c(-c2ccc(Cl)cc2)c(C#N)c(Br)c1C(F)(F)F	100	100	100				0	100	100
N#Cc1c(Br)c(C(F)(F)F)n(COC(=O)c2ccccc2N)c1-c1ccc(Cl)cc1			0	100	100	100	0	0	10
N#Cc1c(Br)c(C(F)(F)F)n(COC(=O)c2ccccc2[N+](=O)[O-])c1-c1ccc(Cl)cc1			0	10	20	100	20	100	100
